# Compound activity as filed in PubChem.
# Rows were chosen to be rich in hits. Some 2.9% of all compounds tested hit in one or more screens of this group.
# OX1R antag-1: antagonists of human orexin 1 receptor. O43613. CHO/OX1R cells, Fluo-8 calcium fluorescence, orexin A. inhibition, % at 5 µM. 0.43% of 330,000 active;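 active means inhibition above its plate's threshold, mean inhibition of all tested compounds on the plate plus 3 SD, cut at about 37% in these data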;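 further: 0% = orexin A challenge wells and 100% = SB-334867-A antagonist wells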
# Target sequence (O43613 whole entry, looked up): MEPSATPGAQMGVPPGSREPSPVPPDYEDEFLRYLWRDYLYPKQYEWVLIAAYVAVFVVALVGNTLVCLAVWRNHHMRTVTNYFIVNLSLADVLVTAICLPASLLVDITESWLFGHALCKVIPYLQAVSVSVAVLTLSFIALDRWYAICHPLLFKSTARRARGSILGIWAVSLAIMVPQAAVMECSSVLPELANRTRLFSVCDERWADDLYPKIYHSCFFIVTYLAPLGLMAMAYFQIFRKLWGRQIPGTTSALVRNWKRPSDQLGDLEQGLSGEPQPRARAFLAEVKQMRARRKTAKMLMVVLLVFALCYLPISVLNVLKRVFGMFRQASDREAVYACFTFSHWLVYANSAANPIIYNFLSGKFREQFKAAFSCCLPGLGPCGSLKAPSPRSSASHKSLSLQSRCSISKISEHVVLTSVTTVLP
# M1 PAM parental: nonselective activator or artifact in parental CHO-K1 calcium assay. ATP EC20, Fluo-8 calcium fluorescence; 0% at ATP EC20, 100% at ATP max. activation, % at 3 µM. 0.02% of 360,000 active;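 active means activation above the run cutoff, the mean activation of all test compounds plus 3 SD, cut at about 40% in these data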;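 further: peak over basal fluorescence ratio in a 140 s read after ATP addition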
# OX1R antag-2: OX1R (human) antagonism; O43613; OX1R-expressing cells, FRET antagonist read-out; inhibition, % at 6.6 µM; 1.8% of 330,000 active; AID 485270; in the data active means inhibition mostly above about 38%, no sharp cut-off; inactive means mostly below about 40%;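 further: 0% = agonist challenge alone and 100% = reference antagonist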
# CHO parental Ca: signal in parental CHO cells, OX1R antagonist counter-screen | 0.63% of 330,000 active | parental CHO-K1, ATP-induced calcium, Fluo-8 fluorescence | AID 463079 | inhibition, % at 5.6 µM;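 active means inhibition above that plate's mean sample inhibition plus 3 SD, cut at about 26% in these data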;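 further: 0% = ATP-challenged DMSO wells and 100% = DMSO wells without ATP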
#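 Material – parental CHO cells · Reagent – ATP stimulus · Compound – single nominal dose of 5.6 µM per compound · Detection – Fluo-8 fluorescence · Read-out basis – percent inhibition of calcium signal · Controls – ATP-challenged DMSO wells low, unchallenged DMSO wells high · Repeats – no replicates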
# CHO-K1 Ca antag: M1 antagonist counterscreen hit in parental CHO-K1 cells. 0.6% of 360,000 active. AID 602250. inhibition, % at 3 µM. ATP-induced calcium, Fluo-8 fluorescence;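 active means inhibition above a per-plate cutoff, the plate's mean sample inhibition plus 3 SD, cut at about 24% in these data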;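 further: 0% = DMSO plus EC80 ATP and 100% = DMSO alone without ATP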
# M1 ag parental: counter-screen for M1 agonists: effect in parental CHO-K1 cells; Fluo-8 calcium fluorescence; scaled to maximal ATP response, vehicle zero; activation, % at 3 µM; 0.48% of 360,000 active; in the data active means activation above about 15%;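 further: untransfected CHO-K1 host cells lacking M1 receptor as counterscreen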
# Numbers without * were called inactive; x = no result shown.
SMILES,OX1R antag-1,M1 PAM parental,OX1R antag-2,CHO parental Ca,CHO-K1 Ca antag,M1 ag parental
Cc1ccc(Cn2c(=N)c(C(=O)NCc3ccco3)cc3c(=O)n4ccccc4nc32)cc1,-14,8,29,-14,0,0
NC(=O)CC(NC(=O)Cc1ccc(Cl)cc1)c1ccc(NCCOc2ccccc2)c([N+](=O)[O-])c1 (stereo not drawn),-13,17,12,-3,-11,1
O=C(NN1CCOCC1)c1cnn2c(C(F)F)cc(-c3ccccc3)nc12,-15,24,40*,-18,-18,1
CC(=O)Nc1ccc(C(=O)CN2CCN(c3ccccc3)CC2)cc1,-28,-8,13,-1,-18,0
Cc1cc(C(=O)NC2CC(C)(C)Cc3c2cnn3-c2ccccc2C)c(C)o1 (stereo not drawn),-38,8,71*,-17,-9,0
CN1CCN(c2ccc([N+](=O)[O-])cc2NC(=O)c2ccco2)CC1,0,16,31,-20,-6,1
COc1ccc(CCN2CC(C(=O)N3CCC(O)(c4ccccc4)CC3)CCC2=O)cc1 (stereo not drawn),-9,11,5,-20,-7,1
Cn1ncc([N+](=O)[O-])c1C(=O)N/N=C/c1cccc([N+](=O)[O-])c1,-9,4,54*,-4,-4,0
CCOC(=O)n1c(=O)oc2ccc(Cl)cc21,0,-6,14,13,29*,0
CC(NC(=O)c1ccc(N)cc1)c1ccccc1 (stereo not drawn),-17,-5,-4,11,-9,0
CCOC(=O)C(=CNc1ccc(OC)cc1[N+](=O)[O-])C(=O)OCC,-3,10,7,-10,-13,0
O=C(COC(=O)C1CCN(S(=O)(=O)c2ccc(Cl)c(C(F)(F)F)c2)CC1)NCc1ccco1,-19,6,18,42*,3,1
CCS(=O)(=O)c1ncc(Cl)c(C(=O)Nc2ccc(S(=O)(=O)N(C)c3ccccc3)cc2)n1,51*,-30,46*,52*,14,1
COc1ccc(O)c(CNn2c(-c3ccc(Br)cc3)nc3ccccc3c2=O)c1,-7,9,44*,-20,2,2
N#Cc1ccc(NN=Nc2ccccc2C#N)cc1,x,-2,x,x,-6,1
C=C(C)COc1ccc(-c2[nH]ncc2Oc2cccc(OC)c2)c(O)c1,31,9,13,75*,-8,1
COc1ccc(CC2=CC(=O)c3ccccc3C2=O)cc1,-4,10,39*,4,2,2
COc1ccccc1NC(=O)/C(=C/c1cccc([N+](=O)[O-])c1)c1ccccc1,-35,27,38,-38,-7,0
COc1ccc(CCNC(=O)c2cc3ccc(Cl)cc3nc2N)cc1,x,-8,x,x,33*,12
CCn1cc(C2=NC(CC(C)C)CO2)c2ccccc21 (stereo not drawn),-18,18,26,-24,-7,2
N=c1c(C(=O)NCc2ccco2)cc2c(=O)n3ccccc3nc2n1CC1CCCO1 (stereo not drawn),-23,10,49*,-13,-1,-1
Cc1ccc(S(=O)(=O)NCCC(=O)N2CCN(c3cccc(Cl)c3)CC2)cc1C,-13,4,35,-16,-7,6
COc1ccc(S(=O)(=O)N2CCOC23CCN(S(C)(=O)=O)CC3)cc1,-15,17,17,-10,0,1
CC(C)N1CCN(c2ccncc2S(=O)(=O)N2CCN(C)CC2)CC1,x,13,x,x,-6,0
COc1cc(-c2nnc(COC(=O)C3c4ccccc4Oc4ccccc43)o2)cc(OC)c1OC,-12,1,43*,-13,-15,4
SMILES,OX1R antag-1,M1 PAM parental,OX1R antag-2,CHO parental Ca,CHO-K1 Ca antag,M1 ag parental
Cc1noc(C)c1COC(=O)c1cccc(S(=O)(=O)N2CCCCCC2)c1,13,-4,22,49*,11,7
CSc1ccc(S(=O)(=O)Nc2ccc(F)cc2)cc1,16,-7,14,-3,-5,8
O=C(CCCN1C(=O)/C(=C/c2ccc3c(c2)OCO3)SC1=S)Nc1cccc(C(=O)O)c1,7,18,54*,-17,-12,0
CCn1c2ccc(Cl)cc2c2nc3ccccc3nc21,7,x,69*,-16,x,x
CC1(c2nnc(Cc3ccccc3)o2)CC(c2ccccc2[N+](=O)[O-])=NO1 (stereo not drawn),-1,9,16,-12,-10,0
O=C(Nc1cccnc1)Nc1cc(Cl)cc(Cl)c1,-4,-13,26,2,37*,14
CCC(C(=O)NCCc1ccc(OC)cc1OC)n1nc(C)n2c(cc3occc32)c1=O (stereo not drawn),-27,-10,18,-30,-7,-1
CCOC(=O)c1[nH]c(C)c(C(=O)N2CCN(C(=O)OCC)CC2)c1CC,-19,-12,10,-3,26*,0
Cc1cc(CN(C)C(=O)c2ccc(OC3CCN(CCc4ccccc4)CC3)cc2)on1,-28,14,22,-26,-10,5
CC/C(=N\NC(=O)CSCc1ccc(Cl)cc1)c1ccc2c(c1)OCCO2,-1,-7,21,-11,28*,0
O=C(Nc1ccccc1)Nc1cc(OCC(F)(F)F)cc(OCC(F)(F)F)c1,x,-12,x,x,32*,13
COc1ccc(CNC(=O)COC(=O)c2cc3ccccc3o2)cc1,x,-20,x,x,21,0
CCS(=O)(=O)CCSc1nc2ccccc2s1,-16,20,14,-15,-8,0
C=CCn1c(SCC(=O)Nc2cccc(S(N)(=O)=O)c2)nc2sc(C)c(C)c2c1=O,2,15,33*,10,-13,1
c1ccc(NCc2nc3ccccc3n2CCOc2ccccc2)cc1,12,3,68*,-20,-5,1
COc1ccc(N2C(=O)CSC23C(=O)N2CCCc4cccc3c42)cc1 (stereo not drawn),-12,9,6,4,-7,1
Cc1nc(Cc2nnc(SCC(=O)N3c4ccccc4NC(=O)C3(C)C)o2)cs1,x,-13,x,x,-1,0
